Reference: ChEMBL document CHEMBL2311361, “Diminutive effect on T and B-cell proliferation of non-cytotoxic α-santonin derived 1,2,3-triazoles: a report” (Eur J Med Chem, 2013)

Assay: Cytotoxicity against in Balb/c mouse B cells at 10^-6 M after 48 hrs by MTT assay
Format: cell-based
Details: 1 µM
Procedure, shortened: (§1)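 Spleens taken aseptically from Balb/c mice (18–22 g). Single-cell suspension made in incomplete RPMI, RBCs lysed with Tris-ammonium chloride, cells washed, resuspended in complete RPMI and checked for viability by trypan blue. Cells seeded at 1 × 10⁶ cells/mL. Compounds in DMSO tested at 1×10⁻⁴, 1×10⁻⁵ and 1×10⁻⁶ M, 48 h, 37 °C, 5% CO₂.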

SMILES | Activity
Cc1cc(OCc2cnnn2-c2cc(F)ccc2I)c(C)c2c1CC[C@H]1[C@H](C)C(=O)O[C@@H]21 | Toxic
CC(=O)Nc1ccc(-n2nncc2COc2cc(C)c3c(c2C)[C@@H]2OC(=O)[C@@H](C)[C@@H]2CC3)cc1 | Toxic
Cc1cc(OCc2cnnn2-c2cccc(C(N)=O)c2)c(C)c2c1CC[C@H]1[C@H](C)C(=O)O[C@@H]21 | Non-toxic
Cc1cc(OCc2cnnn2-c2c(Br)ccc(I)c2F)c(C)c2c1CC[C@H]1[C@H](C)C(=O)O[C@@H]21 | Non-toxic
Cc1cc(OCc2cnnn2-c2ccc(C=O)cc2)c(C)c2c1CC[C@H]1[C@H](C)C(=O)O[C@@H]21 | Non-toxic

Assay: Cytotoxicity against in Balb/c mouse B cells at 10^-5 M after 48 hrs by MTT assay
Format: cell-based
Details: 10 µM
Procedure, shortened: as §1

SMILES | Activity
Cc1cc(OCc2cnnn2-c2cc(F)ccc2I)c(C)c2c1CC[C@H]1[C@H](C)C(=O)O[C@@H]21 | Non-toxic
CC(=O)Nc1ccc(-n2nncc2COc2cc(C)c3c(c2C)[C@@H]2OC(=O)[C@@H](C)[C@@H]2CC3)cc1 | Non-toxic
Cc1cc(OCc2cnnn2-c2cccc(C(N)=O)c2)c(C)c2c1CC[C@H]1[C@H](C)C(=O)O[C@@H]21 | Non-toxic
Cc1cc(OCc2cnnn2-c2c(Br)ccc(I)c2F)c(C)c2c1CC[C@H]1[C@H](C)C(=O)O[C@@H]21 | Non-toxic
Cc1cc(OCc2cnnn2-c2ccc(C=O)cc2)c(C)c2c1CC[C@H]1[C@H](C)C(=O)O[C@@H]21 | Non-toxic

Assay: Cytotoxicity against in Balb/c mouse T cells at 10^-6 M after 48 hrs by MTT assay
Format: cell-based
Details: t-cell, 1 µM
Procedure, shortened: as §1

SMILES | Activity
Cc1cc(OCc2cnnn2-c2cc(F)ccc2I)c(C)c2c1CC[C@H]1[C@H](C)C(=O)O[C@@H]21 | Toxic
CC(=O)Nc1ccc(-n2nncc2COc2cc(C)c3c(c2C)[C@@H]2OC(=O)[C@@H](C)[C@@H]2CC3)cc1 | Toxic
Cc1cc(OCc2cnnn2-c2cccc(C(N)=O)c2)c(C)c2c1CC[C@H]1[C@H](C)C(=O)O[C@@H]21 | Non-toxic
Cc1cc(OCc2cnnn2-c2c(Br)ccc(I)c2F)c(C)c2c1CC[C@H]1[C@H](C)C(=O)O[C@@H]21 | Non-toxic
Cc1cc(OCc2cnnn2-c2ccc(C=O)cc2)c(C)c2c1CC[C@H]1[C@H](C)C(=O)O[C@@H]21 | Non-toxic

Assay: Cytotoxicity against in Balb/c mouse T cells at 10^-5 M after 48 hrs by MTT assay
Format: cell-based
Details: t-cell, 10 µM
Procedure, shortened: as §1

SMILES | Activity
Cc1cc(OCc2cnnn2-c2cc(F)ccc2I)c(C)c2c1CC[C@H]1[C@H](C)C(=O)O[C@@H]21 | Non-toxic
CC(=O)Nc1ccc(-n2nncc2COc2cc(C)c3c(c2C)[C@@H]2OC(=O)[C@@H](C)[C@@H]2CC3)cc1 | Non-toxic
Cc1cc(OCc2cnnn2-c2cccc(C(N)=O)c2)c(C)c2c1CC[C@H]1[C@H](C)C(=O)O[C@@H]21 | Non-toxic
Cc1cc(OCc2cnnn2-c2c(Br)ccc(I)c2F)c(C)c2c1CC[C@H]1[C@H](C)C(=O)O[C@@H]21 | Non-toxic
Cc1cc(OCc2cnnn2-c2ccc(C=O)cc2)c(C)c2c1CC[C@H]1[C@H](C)C(=O)O[C@@H]21 | Non-toxic

Assay: Cytotoxicity against in Balb/c mouse T cells at 10^-4 M after 48 hrs by MTT assay
Format: cell-based
Details: t-cell, 100 µM
Procedure, shortened: as §1

SMILES | Activity
Cc1cc(OCc2cnnn2-c2cc(F)ccc2I)c(C)c2c1CC[C@H]1[C@H](C)C(=O)O[C@@H]21 | Toxic
CC(=O)Nc1ccc(-n2nncc2COc2cc(C)c3c(c2C)[C@@H]2OC(=O)[C@@H](C)[C@@H]2CC3)cc1 | Toxic
Cc1cc(OCc2cnnn2-c2cccc(C(N)=O)c2)c(C)c2c1CC[C@H]1[C@H](C)C(=O)O[C@@H]21 | Non-toxic
Cc1cc(OCc2cnnn2-c2c(Br)ccc(I)c2F)c(C)c2c1CC[C@H]1[C@H](C)C(=O)O[C@@H]21 | Non-toxic
Cc1cc(OCc2cnnn2-c2ccc(C=O)cc2)c(C)c2c1CC[C@H]1[C@H](C)C(=O)O[C@@H]21 | Non-toxic

Assay: Cytotoxicity against in Balb/c mouse B cells at 10^-4 M after 48 hrs by MTT assay
Format: cell-based
Details: 100 µM
Procedure, shortened: as §1

SMILES | Activity
Cc1cc(OCc2cnnn2-c2cc(F)ccc2I)c(C)c2c1CC[C@H]1[C@H](C)C(=O)O[C@@H]21 | Toxic
CC(=O)Nc1ccc(-n2nncc2COc2cc(C)c3c(c2C)[C@@H]2OC(=O)[C@@H](C)[C@@H]2CC3)cc1 | Toxic
Cc1cc(OCc2cnnn2-c2cccc(C(N)=O)c2)c(C)c2c1CC[C@H]1[C@H](C)C(=O)O[C@@H]21 | Non-toxic
Cc1cc(OCc2cnnn2-c2c(Br)ccc(I)c2F)c(C)c2c1CC[C@H]1[C@H](C)C(=O)O[C@@H]21 | Non-toxic
Cc1cc(OCc2cnnn2-c2ccc(C=O)cc2)c(C)c2c1CC[C@H]1[C@H](C)C(=O)O[C@@H]21 | Non-toxic

Assay: Immunostimulant activity in Balb/c mouse B cells assessed as inhibition of LPS-induced cell proliferation at 10^-4 M after 48 hrs by MTT assay
Format: functional
Details: not given
Procedure, shortened: as §1

SMILES | inhibition at 100 µM [%]
CC(=O)Nc1ccc(-n2nncc2COc2cc(C)c3c(c2C)[C@@H]2OC(=O)[C@@H](C)[C@@H]2CC3)cc1 | 16.7

Assay: Immunostimulant activity in Balb/c mouse T cells assessed as inhibition of concanavalin A-induced cell proliferation at 10^-5 M after 48 hrs by MTT assay
Format: functional
Details: not given
Procedure, shortened: as §1

SMILES | inhibition at 10 µM [%]
Cc1cc(OCc2cnnn2-c2cc(F)ccc2I)c(C)c2c1CC[C@H]1[C@H](C)C(=O)O[C@@H]21 | 10.8
CC(=O)Nc1ccc(-n2nncc2COc2cc(C)c3c(c2C)[C@@H]2OC(=O)[C@@H](C)[C@@H]2CC3)cc1 | 13.3

Assay: Immunostimulant activity in Balb/c mouse T cells assessed as inhibition of concanavalin A-induced cell proliferation at 10^-4 M after 48 hrs by MTT assay
Format: functional
Details: not given
Procedure, shortened: as §1

SMILES | inhibition (INH) [%]
Cc1cc(OCc2cnnn2-c2cc(F)ccc2I)c(C)c2c1CC[C@H]1[C@H](C)C(=O)O[C@@H]21 | 19.16

Same assay, conditions: Mus musculus, Balb/c, T-cell, 48 h

SMILES | inhibition at 100 µM [%]
Cc1cc(OCc2cnnn2-c2cc(F)ccc2I)c(C)c2c1CC[C@H]1[C@H](C)C(=O)O[C@@H]21 | 19.2
CC(=O)Nc1ccc(-n2nncc2COc2cc(C)c3c(c2C)[C@@H]2OC(=O)[C@@H](C)[C@@H]2CC3)cc1 | 27.5

Assay: Immunosuppressive activity in Balb/c mouse B cells assessed as inhibition of LPS-induced cell proliferation at 10^-6 M after 48 hrs by MTT assay
Format: functional
Details: not given
Procedure, shortened: as §1

SMILES | inhibition at 1 µM [%]
Cc1cc(OCc2cnnn2-c2cc(F)ccc2I)c(C)c2c1CC[C@H]1[C@H](C)C(=O)O[C@@H]21 | 20.8
CC(=O)Nc1ccc(-n2nncc2COc2cc(C)c3c(c2C)[C@@H]2OC(=O)[C@@H](C)[C@@H]2CC3)cc1 | 25
Cc1cc(OCc2cnnn2-c2cccc(C(N)=O)c2)c(C)c2c1CC[C@H]1[C@H](C)C(=O)O[C@@H]21 | 44.2
Cc1cc(OCc2cnnn2-c2c(Br)ccc(I)c2F)c(C)c2c1CC[C@H]1[C@H](C)C(=O)O[C@@H]21 | 8.57
Cc1cc(OCc2cnnn2-c2ccc(C=O)cc2)c(C)c2c1CC[C@H]1[C@H](C)C(=O)O[C@@H]21 | 24.2

Assay: Immunosuppressive activity in Balb/c mouse B cells assessed as inhibition of LPS-induced cell proliferation at 10^-5 M after 48 hrs by MTT assay
Format: functional
Details: not given
Procedure, shortened: as §1

SMILES | inhibition at 10 µM [%]
Cc1cc(OCc2cnnn2-c2cc(F)ccc2I)c(C)c2c1CC[C@H]1[C@H](C)C(=O)O[C@@H]21 | 24.2
CC(=O)Nc1ccc(-n2nncc2COc2cc(C)c3c(c2C)[C@@H]2OC(=O)[C@@H](C)[C@@H]2CC3)cc1 | 15
Cc1cc(OCc2cnnn2-c2cccc(C(N)=O)c2)c(C)c2c1CC[C@H]1[C@H](C)C(=O)O[C@@H]21 | 36.8
Cc1cc(OCc2cnnn2-c2c(Br)ccc(I)c2F)c(C)c2c1CC[C@H]1[C@H](C)C(=O)O[C@@H]21 | 50
Cc1cc(OCc2cnnn2-c2ccc(C=O)cc2)c(C)c2c1CC[C@H]1[C@H](C)C(=O)O[C@@H]21 | 22.5

Assay: Immunosuppressive activity in Balb/c mouse B cells assessed as inhibition of LPS-induced cell proliferation at 10^-4 M after 48 hrs by MTT assay
Format: functional
Details: not given
Procedure, shortened: as §1

SMILES | inhibition at 100 µM [%]
Cc1cc(OCc2cnnn2-c2cc(F)ccc2I)c(C)c2c1CC[C@H]1[C@H](C)C(=O)O[C@@H]21 | 14.2
Cc1cc(OCc2cnnn2-c2cccc(C(N)=O)c2)c(C)c2c1CC[C@H]1[C@H](C)C(=O)O[C@@H]21 | 8.42
Cc1cc(OCc2cnnn2-c2c(Br)ccc(I)c2F)c(C)c2c1CC[C@H]1[C@H](C)C(=O)O[C@@H]21 | 11.4
Cc1cc(OCc2cnnn2-c2ccc(C=O)cc2)c(C)c2c1CC[C@H]1[C@H](C)C(=O)O[C@@H]21 | 35

Assay: Immunosuppressive activity in Balb/c mouse T cells assessed as inhibition of concanavalin A-induced cell proliferation at 10^-6 M after 48 hrs by MTT assay
Format: functional
Details: not given
Procedure, shortened: as §1

SMILES | inhibition (INH) [%]
Cc1cc(OCc2cnnn2-c2cc(F)ccc2I)c(C)c2c1CC[C@H]1[C@H](C)C(=O)O[C@@H]21 | 17.5

Same assay, conditions: Mus musculus, Balb/c, T-cell, 48 h

SMILES | inhibition at 1 µM [%]
Cc1cc(OCc2cnnn2-c2cc(F)ccc2I)c(C)c2c1CC[C@H]1[C@H](C)C(=O)O[C@@H]21 | 21.4
CC(=O)Nc1ccc(-n2nncc2COc2cc(C)c3c(c2C)[C@@H]2OC(=O)[C@@H](C)[C@@H]2CC3)cc1 | 20
Cc1cc(OCc2cnnn2-c2cccc(C(N)=O)c2)c(C)c2c1CC[C@H]1[C@H](C)C(=O)O[C@@H]21 | 28.4
Cc1cc(OCc2cnnn2-c2ccc(C=O)cc2)c(C)c2c1CC[C@H]1[C@H](C)C(=O)O[C@@H]21 | 5.83

Assay: Immunosuppressive activity in Balb/c mouse T cells assessed as inhibition of concanavalin A-induced cell proliferation at 10^-5 M after 48 hrs by MTT assay
Format: functional
Details: not given
Procedure, shortened: as §1

SMILES | inhibition at 10 µM [%]
Cc1cc(OCc2cnnn2-c2cc(F)ccc2I)c(C)c2c1CC[C@H]1[C@H](C)C(=O)O[C@@H]21 | 31.4
Cc1cc(OCc2cnnn2-c2cccc(C(N)=O)c2)c(C)c2c1CC[C@H]1[C@H](C)C(=O)O[C@@H]21 | 29.5
Cc1cc(OCc2cnnn2-c2ccc(C=O)cc2)c(C)c2c1CC[C@H]1[C@H](C)C(=O)O[C@@H]21 | 6.66

Assay: Immunosuppressive activity in Balb/c mouse T cells assessed as inhibition of concanavalin A-induced cell proliferation at 10^-4 M after 48 hrs by MTT assay
Format: functional
Details: not given
Procedure, shortened: as §1

SMILES | inhibition at 100 µM [%]
Cc1cc(OCc2cnnn2-c2cccc(C(N)=O)c2)c(C)c2c1CC[C@H]1[C@H](C)C(=O)O[C@@H]21 | 6.31
Cc1cc(OCc2cnnn2-c2ccc(C=O)cc2)c(C)c2c1CC[C@H]1[C@H](C)C(=O)O[C@@H]21 | 20.8
